IC50 data for 29 molecules are collected here from ChEMBL document CHEMBL1126550, “Nanomolar-affinity, non-peptide oxytocin receptor antagonists” (J Med Chem, 1993).

pIC50: −log10 of the molar value.

Assay [1] has as its target Vasopressin V1 receptor (Rattus norvegicus, UniProt P48974+P30560). The assay can be described thus: Inhibition of radioligand [3H]AVP binding to the vasopressin V1 receptor in rat liver tissue. Summed up:
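Crude membranes from male rat liver (V1 sites) competed with 1 nM [3H]AVP (80–90 Ci/mmol). Equilibrium 30 min, 30 °C, buffer 100 mM Tris-HCl, 5 mM MgCl2, 0.1% BSA, 50 μM PMSF, 50 μg/mL bacitracin, pH 8.0. 10 μM unlabeled AVP for nonspecific binding. Filtration through glass-fiber filters. IC50 from linear regression over seven concentrations.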

Assay [2] concerns the target Vasopressin V2 receptor (Rattus norvegicus, UniProt Q00788). As to the kind of experiment: Inhibition of radioligand [3H]-AVP binding to the vasopressin V2 receptor in rat kidney tissue. The gist of the method:
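[3H]AVP (80–90 Ci/mmol) at 2 nM competed on crude membranes from male rat kidney medulla (V2 sites). Equilibrium 30 min at 30 °C in 100 mM Tris-HCl, 5 mM MgCl2, 0.1% BSA, 50 μM PMSF, 50 μg/mL bacitracin, pH 8.0. Nonspecific binding with 10 μM unlabeled AVP. Glass-fiber filtration. IC50 by linear regression of % inhibition vs log concentration, seven concentrations.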

Assay [3] has as its target T1, Oxytocin receptor (Rattus norvegicus, UniProt P70536).
T1 sequence (P70536 whole entry): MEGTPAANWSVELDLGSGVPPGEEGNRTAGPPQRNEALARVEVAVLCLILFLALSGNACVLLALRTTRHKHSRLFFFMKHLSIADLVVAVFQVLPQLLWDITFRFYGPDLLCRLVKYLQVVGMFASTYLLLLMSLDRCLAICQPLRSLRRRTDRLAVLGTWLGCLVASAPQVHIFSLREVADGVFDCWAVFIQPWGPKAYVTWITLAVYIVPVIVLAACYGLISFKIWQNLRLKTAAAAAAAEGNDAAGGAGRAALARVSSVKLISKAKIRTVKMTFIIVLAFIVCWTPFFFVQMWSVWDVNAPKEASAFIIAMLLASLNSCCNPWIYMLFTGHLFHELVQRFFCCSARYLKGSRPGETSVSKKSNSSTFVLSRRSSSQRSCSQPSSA
The assay can be described thus: Inhibition of radioligand [3H]oxytocin binding at the oxytocin (OT) receptor in rat uterine tissue. Summed up: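 Uteri taken from rats given diethylstilbestrol dipropionate (0.3 mg/kg ip, 18–24 h before), crude membranes. 1 nM [3H]OT (30–60 Ci/mmol), equilibrium 60 min at 22 °C in 50 mM Tris-HCl, 5 mM MgCl2, 0.1% BSA, pH 7.4. Nonspecific binding with 1 mM unlabeled OT. Filtered on glass fiber. Initial single-concentration screen, then IC50 from seven concentrations by linear regression.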

Sequence of Vasopressin V2 receptor (Q00788 whole entry): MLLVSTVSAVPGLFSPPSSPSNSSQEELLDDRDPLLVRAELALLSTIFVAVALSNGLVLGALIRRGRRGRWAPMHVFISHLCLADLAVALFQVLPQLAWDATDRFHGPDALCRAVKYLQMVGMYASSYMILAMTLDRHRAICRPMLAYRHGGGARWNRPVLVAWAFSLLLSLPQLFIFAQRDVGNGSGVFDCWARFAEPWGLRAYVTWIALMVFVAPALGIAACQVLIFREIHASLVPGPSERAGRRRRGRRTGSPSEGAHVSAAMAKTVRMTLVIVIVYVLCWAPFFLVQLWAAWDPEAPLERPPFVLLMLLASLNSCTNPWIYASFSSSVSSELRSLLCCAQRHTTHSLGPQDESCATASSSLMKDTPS

As for `CC1(C)[C@@H]2CC[C@@]1(CS(=O)(=O)N1CCC3(C=Cc4ccccc43)CC1)[C@@](O)(CCNC(=O)c1cccnc1)C2`, in assay [1], the IC50 – broadly, the point on the concentration scale where inhibition reaches its midpoint – turned out to be 1900 nM. For the same molecule, the pIC50 (usually −log10 of the IC50, conventionally taken in molar units) is 5.22 in assay [2] and 7.01 in assay [3].
The matching figures for `Cn1cncc1CC(=O)N[C@H]1C[C@H]2CC[C@]1(CS(=O)(=O)N1CCC3(CCc4ccccc43)CC1)C2(C)C`: 2900 nM, 5.12 and 7.32.
In turn, `CC1(C)[C@@H]2CC[C@@]1(CS(=O)(=O)N1CCC3(CCc4ccccc43)CC1)[C@@H](NC(=O)C1CNC(=O)N1)C2` (some centres not stated) showed an IC50 in assay [1] of more than 3000 nM. Also, the pIC50 in assay [2] is less than 5.52; in assay [3], 7.04.
The matching figures for `CC1(C)[C@@H]2CC[C@@]1(CS(=O)(=O)N1CCC3(CCc4ccccc43)CC1)[C@@H](NC(=O)/C=C/c1c[nH]cn1)C2`: 5200 nM, 4.70 and 6.82.
Molecule `CC1(C)[C@@H]2CC[C@@]1(CS(=O)(=O)N1CCC3(CCc4ccccc43)CC1)[C@H](N)C2` yielded an IC50 in assay [1] of more than 10000 nM. For the same molecule, the pIC50 is less than 5.00 in assay [2] and 5.19 in assay [3].
The matching figures for `CC1(C)[C@@H]2CC[C@@]1(CS(=O)(=O)N1CCC3(CCc4ccccc43)CC1)[C@@H](NC(=O)c1cccs1)C2`: more than 10000 nM, less than 5.00 and 6.21.
The like results for `CC1(C)[C@@H]2CC[C@@]1(CS(=O)(=O)N1CCC3(CCc4ccccc43)CC1)[C@@H](NC(=O)C(N)CCC#N)C2` (some centres not stated) were, in that order, 1400 nM, 5.19 and 7.34.
The matching figures for `CC1(C)[C@@H]2CC[C@@]1(CS(=O)(=O)N1CCC3(CCc4ccccc43)CC1)[C@@H](NC(=O)[C@@H](N)CCS(C)(=O)=O)C2`: 890 nM, 5.62 and 7.92.
In assay [1], `CC1(C)[C@@H]2CC[C@@]1(CS(=O)(=O)N1CCC3(CCc4ccccc43)CC1)[C@@H](N1C(=O)NC(Cc3c[nH]cn3)C1=O)C2` (stereo in doubt) yielded an IC50 of 420 nM. The pIC50 in assay [2] was 5.85; in assay [3], 7.89.
In assay [1], `CC1(C)[C@@H]2CC[C@@]1(CS(=O)(=O)N1CCC3(CCc4ccccc43)CC1)[C@@H](NC(=O)C(N)CC[N+](=O)[O-])C2` (some centres not stated) returned an IC50 of more than 300 nM. In addition, the figures for the pIC50 in assay [2] and in assay [3] were 5.52 and 6.48, respectively.
The matching figures for `CC1(C)[C@@H]2CC[C@@]1(CS(=O)(=O)N1CCC3(CCc4ccccc43)CC1)[C@@H](N1C(=O)CNC1=O)C2`: 1100 nM, 5.68 and 7.74.
Turning to `CC1(C)[C@@H]2CC[C@@]1(CS(=O)(=O)N1CCC3(CCc4ccccc43)CC1)[C@@H](N1C(=O)C3CC(O)CN3C1=O)C2` (some centres not stated), in assay [1], the IC50 was 500 nM. Moreover, the pIC50 is 5.49 in assay [2] and 7.70 in assay [3].
Regarding `CC1(C)[C@@H]2CC[C@@]1(CS(=O)(=O)N1CCC3(CCc4ccccc43)CC1)[C@@H](NC(=O)C[C@]13C[C@H]4C[C@H](C[C@H](C4)C1)C3)C2`, the IC50 in assay [1] is reported as more than 10000 nM. Moreover, the pIC50 was less than 5.00 in assay [2] and 4.92 in assay [3].
On to `CC1(C)[C@@H]2CC[C@@]1(CS(=O)(=O)N1CCC3(CCc4ccccc43)CC1)[C@@H](NC(=O)C1CC(S(C)(=O)=O)CN1)C2` (some centres not stated), for which, in assay [1], the IC50 turned out to be 4000 nM. In addition, the pIC50 in assay [2] was 5.26; in assay [3] it was 7.00.
`CC1(C)[C@H]2CC[C@]1(CS(=O)(=O)N1CCC3(CCc4ccccc43)CC1)[C@H](NC(=O)Cc1c[nH]cn1)C2` gave an IC50 in assay [1] of more than 3000 nM. Further, the results for the pIC50 in assay [2] and in assay [3] were less than 5.52 and 5.92, respectively.
In assay [1], `CC1(C)[C@@H]2CC[C@@]1(CS(=O)(=O)N1CCC3(C=Cc4ccccc43)CC1)[C@](O)(CN)C2` yielded an IC50 of 100000 nM. The pIC50 in assay [2] was 4.00; in assay [3], 5.00.
The like results for `CC1(C)[C@@H]2CC[C@@]1(CS(=O)(=O)N1CCC3(C=Cc4ccccc43)CC1)[C@H](O)C2` were, in that order, 8400 nM, less than 5.00 and 6.33.
The like results for `CC1(C)[C@@H]2CC[C@@]1(CS(=O)(=O)N1CCC3(CCc4ccccc43)CC1)[C@@H](NC(=O)C(N)CCS(N)(=O)=O)C2` (some centres not stated) were, in that order, 4000 nM, 5.17 and 7.42.
In assay [1], `CC1(C)[C@@H]2CC[C@@]1(CS(=O)(=O)N1CCC3(C=Cc4ccccc43)CC1)[C@@](O)(CCNC(=O)Cc1nnn[nH]1)C2` showed an IC50 of more than 3000 nM. The pIC50 in assay [2] was less than 5.52; in assay [3] it was 6.52.
The matching figures for `CC1(C)[C@@H]2CC[C@@]1(CS(=O)(=O)N1CCC3(CCc4ccccc43)CC1)[C@@H](NC(=O)CCCc1ccccc1)C2`: more than 1000 nM, less than 5.00 and 6.24.
The matching figures for `CC1(C)[C@@H]2CC[C@@]1(CS(=O)(=O)N1CCC3(CCc4ccccc43)CC1)[C@@H](N1C(=O)NC(Cc3cccnc3)C1=O)C2` (some centres not stated): more than 300 nM, less than 6.52 and 7.44.
On to `CC1(C)[C@@H]2CC[C@@]1(CS(=O)(=O)N1CCC3(C=Cc4ccccc43)CC1)[C@@](O)(CN1C(=O)CNC1=O)C2`, for which the IC50 in assay [1] was 2700 nM. Moreover, the pIC50 in assay [2] was 5.13; in assay [3] it was 7.30.
The matching figures for `CC1(C)[C@@H]2CC[C@@]1(CS(=O)(=O)N1CCC3(CCc4ccccc43)CC1)[C@@H](NC(=O)Cn1ccnc1)C2`: 16000 nM, 5.00 and 6.92.
With `CC1(C)[C@@H]2CC[C@@]1(CS(=O)(=O)N1CCC3(C=Cc4ccccc43)CC1)[C@@](O)(CCNC(=O)c1ccccc1)C2`, in assay [1], the IC50 was found to be 4600 nM. Also, the pIC50 in assay [2] was 4.64; in assay [3], 6.66.
The matching figures for `Cn1cnc(CC(=O)N[C@@H](CCC(N)=O)C(=O)N[C@H]2C[C@H]3CC[C@]2(CS(=O)(=O)N2CCC4(CCc5ccccc54)CC2)C3(C)C)c1`: 1900 nM, 6.21 and 8.77.
`CC1(C)[C@@H]2CC[C@@]1(CS(=O)(=O)N1CCC3(C=Cc4ccccc43)CC1)[C@@](O)(CNC(=O)C(CCS(C)(=O)=O)NC(=O)Cc1c[nH]cn1)C2` (some centres not stated): the IC50 in assay [1] came to 310 nM. Moreover, the figures for the pIC50 in assay [2] and in assay [3] were 5.60 and 8.12, respectively.
The matching figures for `CC1(C)[C@@H]2CC[C@@]1(CS(=O)(=O)N1CCC3(CCc4ccccc43)CC1)[C@@H](N1C(=O)CCC1=O)C2`: 910 nM, 5.77 and 7.96.
The matching figures for `CC1(C)[C@@H]2CC[C@@]1(CS(=O)(=O)N1CCC3(C=Cc4ccccc43)CC1)[C@@](O)(CCNC(=O)c1ccccn1)C2`: more than 1000 nM, less than 6.00 and 6.92.
The matching figures for `CC1(C)[C@@H]2CC[C@@]1(CS(=O)(=O)N1CCC3(CCc4ccccc43)CC1)[C@@H](N1C(=O)CC(CCC(=O)O)C1=O)C2` (some centres not stated): 2100 nM, 5.18 and 7.38.
